Here are results for 15 compounds from ChEMBL document CHEMBL2384995, “Discovery of highly potent triazole antifungal derivatives by heterocycle-benzene bioisosteric replacement” (Eur J Med Chem, 2013).

≈ marks a conversion by molar mass, not a printed value.

Series [1] can be described thus: Half life in Sprague-Dawley rat at 15 mg/kg, po by LC/MS/MS analysis. The format is ADME, organism-based. Further details: dose 15 mg/kg, route oral. The note with it: in vivo. Summed up:
(§1)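 Single oral dose of 15 mg/kg in Sprague-Dawley rats. Blood was drawn from the orbital venous plexus at several time points and plasma drug levels were quantified by LC/MS/MS, from which the pharmacokinetic parameters were obtained.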

The nature of series [2]: Cmax in Sprague-Dawley rat at 15 mg/kg, po by LC/MS/MS analysis. The format is ADME, organism-based. The note with it: in vivo. Further details: dose 15 mg/kg, route oral. Summed up:
as §1

Series [3] is described as follows: Tmax in Sprague-Dawley rat at 15 mg/kg, po by LC/MS/MS analysis. The format is ADME, organism-based. On the set-up: dose 15 mg/kg, route oral. The settings on record: in vivo. Summed up: as §1
Series [4] is described as follows: AUC (0 to infinity) in Sprague-Dawley rat at 15 mg/kg, po by LC/MS/MS analysis. Format: ADME, organism-based. On the set-up: time infinity, dose 15 mg/kg, route oral. The settings on record: plasma. Summed up:
as §1

Series [5] has as its system Cryptococcus neoformans. Kind of series: Ratio of fluconazole MIC80 to compound MIC80 for Cryptococcus neoformans. Format: functional.
The next series has as its system Candida albicans. The series can be described thus: Antifungal activity against Candida albicans after 24 hrs by NCCLS method. Format: functional. The essentials: (§2)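 Broth microdilution in 96-well plates following NCCLS recommendations, using ATCC strains or clinical isolates. Compounds were dissolved in DMSO and serially diluted in growth medium. Yeast plates were incubated at 35 °C and read at 24 h. MIC80 is the lowest concentration giving turbidity of […] inhibition relative to the drug-free growth control.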

In series [6] the test system is Trichophyton rubrum. Kind of series: Antifungal activity against Trichophyton rubrum by NCCLS method. The format is functional. Summed up:
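Dermatophyte MIC by NCCLS broth serial dilution in 96-well plates, using an ATCC or clinical isolate. DMSO solutions were serially diluted in growth medium and incubated at 28 °C.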

Series [7] has as its system Cryptococcus neoformans. Kind of series: Antifungal activity against Cryptococcus neoformans after 72 hrs by NCCLS method. The format is functional. Summed up: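 NCCLS serial-dilution MIC assay in 96-well plates against an ATCC or clinical yeast isolate. Test agents were taken up in DMSO and diluted serially in growth medium. Plates were held at 35 °C and growth was scored at 72 h. MIC80 is the lowest concentration reducing turbidity by at least 80% compared with the control culture.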

The test system of the next series is Aspergillus fumigatus. The series can be described thus: Antifungal activity against Aspergillus fumigatus after 7 days by NCCLS method. The format is functional. The settings on record: 168 h. The essentials:
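Microtest-plate serial dilution per NCCLS, with the strain taken from ATCC or a clinical source. Compounds were prepared in DMSO and serially diluted in growth medium. Growth was read after 7 days. The endpoint is the lowest concentration producing ≥80% turbidity inhibition versus the untreated growth control.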

For series [8], the system named is Trichophyton rubrum. Kind of series: Ratio of fluconazole MIC80 to compound MIC80 for Trichophyton rubrum. Format: functional.
The test system of the next series is Candida tropicalis. The series can be described thus: Antifungal activity against Candida tropicalis after 24 hrs by NCCLS method. Format: functional. The essentials: as §2
The mark [9] stands for this setting: Candida albicans, 24 h, read-out: MIC80.
The mark [10] stands for this setting: Cryptococcus neoformans, 72 h, read-out: MIC80.

What is called half-life is the time needed for the level to fall by half in the phase considered. A high value points to slow loss. As a reminder, the Cmax is the highest concentration seen after dosing. As usually defined, the Tmax is the time from dosing to the highest level. Usually AUC(0-inf) stands for the area under the concentration-time curve extrapolated to infinity. A lower AUC(0-inf) goes with less exposure. Take `CN(Cc1ccc(I)cc1)CC(O)(Cn1cncn1)c1ccc(F)cc1F` (stereo not drawn): the half-life in series [1] is 1.38 h. For the same compound, in series [2], the highest level (Cmax) was 297 ng/mL. The Tmax in series [3] turned out to be 0.9 h. For the same compound, the AUC(0-inf) in [4] was determined as 546 ng·h/mL.
The term MIC80 denotes an inhibitory concentration at the 80% level, which refers to growth in some studies and to a panel of isolates in others. `OC(CN1CCN(Cc2nc3ccccc3s2)CC1)(Cn1cncn1)c1ccc(F)cc1F` (racemic): the half-life in series [1] is 1.27 h. The Ratio was determined as 125 with Cryptococcus neoformans [5] and 16 with Trichophyton rubrum [8]. Also, the Cmax in series [2] came out at 508 ng/mL. In addition, the MIC80 against Candida albicans came to 0.016 µg/mL (≈ 0.034 µM); against Trichophyton rubrum [6], 0.0625 µg/mL (≈ 0.133 µM); against Cryptococcus neoformans [7], 0.016 µg/mL (≈ 0.034 µM); in the series with Aspergillus fumigatus, 64 µg/mL (≈ 136 µM); in the series with Candida tropicalis, 0.004 µg/mL (≈ 0.0085 µM). Besides, the Tmax in series [3] was determined as 0.8 h. In series [4], this compound displayed an AUC(0-inf) of 1420 ng·h/mL.
With `CN(Cc1cccs1)CC(O)(Cn1cncn1)c1ccc(F)cc1F` (racemic), the Ratio with Cryptococcus neoformans [5] was 125. The MIC80 with Candida albicans (setting [9]) amounted to 1 µg/mL (≈ 2.74 µM); against Trichophyton rubrum [6] it was 1 µg/mL (≈ 2.74 µM); with Cryptococcus neoformans [7] (setting [10]) it was 0.016 µg/mL (≈ 0.0439 µM); in the series on Aspergillus fumigatus it was 16 µg/mL (≈ 43.9 µM); against Candida tropicalis, 0.125 µg/mL (≈ 0.343 µM).
Consider `CN(Cc1ccco1)CC(O)(Cn1cncn1)c1ccc(F)cc1F` (racemic), for which the Ratio with Cryptococcus neoformans [5] was determined as 32. In addition, the MIC80 worked out at 0.0625 µg/mL (≈ 0.179 µM) in the series on Candida albicans (setting [9]); 1 µg/mL (≈ 2.87 µM) against Trichophyton rubrum [6]; 0.0625 µg/mL (≈ 0.179 µM) in the series on Cryptococcus neoformans [7] (setting [10]); 64 µg/mL (≈ 184 µM) with Aspergillus fumigatus; 0.016 µg/mL (≈ 0.0459 µM) with Candida tropicalis.
With `CN(Cc1ccc2ccccc2n1)CC(O)(Cn1cncn1)c1ccc(F)cc1F` (racemic), the Ratio with Cryptococcus neoformans [5] stood at 8. Also, the MIC80 with Candida albicans (setting [9]) was 4 µg/mL (≈ 9.77 µM); with Trichophyton rubrum [6], 4 µg/mL (≈ 9.77 µM); in the series on Cryptococcus neoformans [7] (setting [10]) it was 0.25 µg/mL (≈ 0.611 µM); against Aspergillus fumigatus, > 64 µg/mL; in the series on Candida tropicalis it was 1 µg/mL (≈ 2.44 µM).
For `CN(Cc1ccccn1)CC(O)(Cn1cncn1)c1ccc(F)cc1F` (racemic), the Ratio with Cryptococcus neoformans [5] came out at 8. Besides, the MIC80 is 1 µg/mL (≈ 2.78 µM) in the series on Candida albicans (setting [9]); 4 µg/mL (≈ 11.1 µM) against Trichophyton rubrum [6]; 0.25 µg/mL (≈ 0.696 µM) in the series on Cryptococcus neoformans [7] (setting [10]); > 64 µg/mL against Aspergillus fumigatus; 0.0625 µg/mL (≈ 0.174 µM) in the series with Candida tropicalis.
As to `CN(Cc1nc2ccccc2[nH]1)CC(O)(Cn1cncn1)c1ccc(F)cc1F` (racemic), the MIC80 with Candida albicans (setting [9]) is 4 µg/mL (≈ 10 µM); against Trichophyton rubrum [6], > 64 µg/mL; in the series on Cryptococcus neoformans [7] (setting [10]), 16 µg/mL (≈ 40.2 µM); in the series with Aspergillus fumigatus, > 64 µg/mL; against Candida tropicalis, 0.25 µg/mL (≈ 0.627 µM).
Consider `OC(CN1CCN(Cc2cccs2)CC1)(Cn1cncn1)c1ccc(F)cc1F` (racemic), for which, in the series on Cryptococcus neoformans [5], the Ratio amounted to 8. The MIC80 was 0.0625 µg/mL (≈ 0.149 µM) in the series with Candida albicans (setting [9]); 4 µg/mL (≈ 9.54 µM) with Trichophyton rubrum [6]; 0.25 µg/mL (≈ 0.596 µM) in the series with Cryptococcus neoformans [7] (setting [10]); 16 µg/mL (≈ 38.1 µM) against Aspergillus fumigatus; 0.016 µg/mL (≈ 0.0381 µM) with Candida tropicalis.
Consider `OC(CN1CCN(Cc2ccc3ccccc3n2)CC1)(Cn1cncn1)c1ccc(F)cc1F` (racemic), for which the Ratio in the series with Cryptococcus neoformans [5] is 32. For the same compound, the MIC80 in the series on Candida albicans (setting [9]) stood at 1 µg/mL (≈ 2.15 µM); in the series with Trichophyton rubrum [6], 0.25 µg/mL (≈ 0.538 µM); in the series with Cryptococcus neoformans [7] (setting [10]), 0.0625 µg/mL (≈ 0.135 µM); in the series on Aspergillus fumigatus it was 2 µg/mL (≈ 4.31 µM); in the series with Candida tropicalis it was 0.016 µg/mL (≈ 0.0344 µM).
Turning to `OC(CN1CCN(Cc2ccccn2)CC1)(Cn1cncn1)c1ccc(F)cc1F` (racemic), in the series on Cryptococcus neoformans [5], the Ratio is 2. In addition, the MIC80 came out at 0.0625 µg/mL (≈ 0.151 µM) in the series on Candida albicans (setting [9]); 1 µg/mL (≈ 2.41 µM) with Trichophyton rubrum [6]; 1 µg/mL (≈ 2.41 µM) in the series on Cryptococcus neoformans [7] (setting [10]); 16 µg/mL (≈ 38.6 µM) in the series with Aspergillus fumigatus; 1 µg/mL (≈ 2.41 µM) against Candida tropicalis.
In the case of `OC(CN1CCN(Cc2nc3ccccc3[nH]2)CC1)(Cn1cncn1)c1ccc(F)cc1F` (racemic), the MIC80 with Candida albicans (setting [9]) is 4 µg/mL (≈ 8.82 µM); against Trichophyton rubrum [6], 64 µg/mL (≈ 141 µM); with Cryptococcus neoformans [7] (setting [10]) it was 16 µg/mL (≈ 35.3 µM); with Aspergillus fumigatus, > 64 µg/mL; in the series on Candida tropicalis, 1 µg/mL (≈ 2.21 µM).
With `OC(CN1CCN(Cc2nc3ccccc3o2)CC1)(Cn1cncn1)c1ccc(F)cc1F` (racemic), the Ratio with Cryptococcus neoformans [5] is 32; with Trichophyton rubrum [8], 4. Moreover, the MIC80 in the series on Candida albicans (setting [9]) is 0.0625 µg/mL (≈ 0.138 µM); with Trichophyton rubrum [6], 0.25 µg/mL (≈ 0.55 µM); in the series on Cryptococcus neoformans [7] (setting [10]), 0.0625 µg/mL (≈ 0.138 µM); against Aspergillus fumigatus, 0.25 µg/mL (≈ 0.55 µM); in the series with Candida tropicalis, 0.004 µg/mL (≈ 0.0088 µM).
Consider `OC(CN1CCN(Cc2nc3ccccc3s2)CC1)(Cn1cncn1)c1ccc(F)cc1F` (single isomer, unassigned; (+)), for which the MIC80 in the series on Candida albicans and against Cryptococcus neoformans [7] was 0.0625 µg/mL (≈ 0.133 µM) each time.
For the compound `OC(CN1CCN(Cc2nc3ccccc3s2)CC1)(Cn1cncn1)c1ccc(F)cc1F` (stereo in doubt; (-)-8f), the MIC80 in the series with Candida albicans and against Cryptococcus neoformans [7] was <0.016 µg/mL in each case.
For `OC(Cn1cncn1)(Cn1cncn1)c1ccc(F)cc1F` [FLUCONAZOLE], the MIC80 was 0.25 µg/mL (≈ 0.816 µM) in the series with Candida albicans (setting [9]); 1 µg/mL (≈ 3.27 µM) against Trichophyton rubrum [6]; 2 µg/mL (≈ 6.53 µM) in the series on Cryptococcus neoformans [7] (setting [10]); > 64 µg/mL in the series with Aspergillus fumigatus; 4 µg/mL (≈ 13.1 µM) in the series with Candida tropicalis.
